Scp-1 inhibitor: inhibitors of human Scp-1 phosphatase; inhibition, % at 20 µM; Recombinant Scp1, phosphopeptide, malachite green phosphate absorbance; hit rate 0.88% among 340,000; AID 493091;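 active = inhibition above about 50% at 20 µM, limit read from the data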;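 note: plate controls were DMSO wells with enzyme for no effect and wells lacking enzyme for full effect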
Target sequence (Q9GZU7 76-261 limits assumed): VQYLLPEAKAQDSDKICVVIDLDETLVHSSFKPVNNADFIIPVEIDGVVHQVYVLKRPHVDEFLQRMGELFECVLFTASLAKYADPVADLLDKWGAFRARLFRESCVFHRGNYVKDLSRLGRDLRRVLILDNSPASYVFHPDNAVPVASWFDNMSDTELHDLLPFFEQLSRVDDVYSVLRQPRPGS
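Incubation: 45 min enzyme reaction at room temperature / System: truncated SCP-1 phosphatase (76-261aa) / Reagent: Phospho 17-mer peptide substrate / Buffer or medium: Acidic Tris acetate buffer with magnesium and detergent / Signal: absorbance at 630 nm / Doses: one concentration, 20 µM, with 1.0% DMSO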
STEP inh: inhibitors of human striatal-enriched phosphatase STEP | hit rate 0.25% among 360,000 | recombinant STEP, OMFP fluorogenic substrate, fluorescence | AID 588621 | inhibition, % at 20 µM;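 active = inhibition at 20 µM, scaled per plate between control wells, above about 37%, limit read from the data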;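 note: 0% = DMSO with enzyme and substrate and 100% = substrate only without enzyme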
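Measure: Control-normalized % inhibition with plate pattern correction | Test system: STEP phosphatase, cell-free reaction | Medium: pH 6.0 Bis-Tris with DTT and Tween 20 | Technique: Fluorescence, 480/540 nm | Times: Reaction 20 min, ambient temperature | Doses: Single compound dose of 20 µM, 1% DMSO final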
Rpn11 inh: Rpn11 (human) deubiquitinase inhibition | O00487 | human 26S proteasome, Ub4-pepOG fluorescence polarization; 20S core pre-blocked with epoxomicin | inhibition, % at 20 µM | hit rate 0.59% among 360,000 | AID 588493;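 active = inhibition at 20 µM, scaled to each plate's controls, above about 33%, limit read from the data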
Target sequence (O00487 whole entry, looked up): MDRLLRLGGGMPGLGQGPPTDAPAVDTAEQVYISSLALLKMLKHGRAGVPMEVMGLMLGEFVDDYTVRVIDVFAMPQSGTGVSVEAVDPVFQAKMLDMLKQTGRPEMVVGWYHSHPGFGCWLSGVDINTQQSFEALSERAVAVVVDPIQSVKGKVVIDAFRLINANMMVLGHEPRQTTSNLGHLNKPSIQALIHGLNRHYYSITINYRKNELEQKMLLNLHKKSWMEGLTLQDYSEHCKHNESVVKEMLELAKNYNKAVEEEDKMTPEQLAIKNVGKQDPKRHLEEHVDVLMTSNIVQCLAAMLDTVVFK
SUMO1-SIM PPI: modulators of human SUMO1-mediated protein-protein interactions | hit rate 0.33% among 360,000 | P63165 | inhibition, % at 20 µM | SUMO1 binding to a labelled peptide, TR-FRET, 1 h | AID 602429; in the data active = inhibition above about 37%
DNMT1 inh: blocks human DNA methyltransferase DNMT1; DNMT1 molecular beacon, Hinp1I cleavage, fluorescence; inhibition (reported as % activation of signal), % at 10 µM; hit rate 0.83% among 360,000; in the data active = inhibition above about 50%
LMPTP inh: blocks human LMPTP phosphatase | P24666 | inhibition, % at 20 µM | hit rate 0.22% among 360,000 | recombinant LMPTP-A, OMFP fluorogenic substrate, fluorescence intensity;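 active = compounds that cut the enzyme signal by at least half of the control window in the single-dose screen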;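 note: plate controls were DMSO wells with enzyme plus substrate for no effect and substrate without enzyme for full effect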
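test system = LMPTP-A | amount = 0.625 nM LMPTP-A final | reagent = fluorogenic phosphatase substrate OMFP at 400 µM final | incubation = 50 min at room temperature | benchmarks = no-enzyme low control, uninhibited high control | medium = Bis-Tris pH 6.0, DTT, detergent | signal = fluorescence intensity of OMFP turnover product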
STEP inh conf: STEP (human) phosphatase inhibition, single concentration confirmation | shares compounds with STEP inh | recombinant STEP, OMFP fluorogenic substrate, fluorescence | inhibition, % at 20 µM | hit rate 32% among 520; call rule not given here;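 note: 0% = enzyme with substrate plus DMSO and 100% = substrate without enzyme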
* hit, by the source's call; nt = not tested or not shown. This is a sample that favours compounds with a hit; in the whole collection about 2.3% have one here.

SMILES | Scp-1 inhibitor | STEP inh | Rpn11 inh | SUMO1-SIM PPI | DNMT1 inh | LMPTP inh | STEP inh conf
COc1ccc(/C=C/C(=O)c2ccccc2O)cc1CN1CCOCC1 | -3 | 52* | -6 | 1 | -6 | 2 | -10
CC1CN(Cc2cc(=O)[nH]c(C(C)C)n2)CC(C)O1 (centres undefined) | 3 | -1 | 0 | -2 | 2 | -1 | nt
COc1cc2c(cc1OC)C(C(=O)O)C(c1ccc(C)o1)N(C)C2=O (centres undefined) | -4 | 56* | 8 | 2 | -1 | 0 | 12
CC1=C(C(=O)OC(C)C)[C@@H](c2ccc(C)o2)NC(=O)N1 | -7 | 120* | -11 | 3 | 1 | 0 | 2
CN(Cc1ccccc1)C(=O)C1CCN(S(=O)(=O)c2cc([N+](=O)[O-])ccc2Cl)CC1 | -4 | -1 | 5 | -26 | 0 | 0 | nt
O=C(CCNC(=O)c1ccc(Br)cc1)NC1CCCc2ccccc21 (centres undefined) | -3 | -2 | -2 | 6 | 1 | 1 | nt
COc1ccc(S(=O)(=O)Nc2noc3ccccc23)cc1 | -8 | 84* | -5 | 2 | 3 | -2 | -11
O=C1C[C@@H](c2ccc(O[C@@H]3O[C@H](CO)[C@@H](O)[C@H](O)[C@H]3O)cc2)Oc2cc(O)ccc21 | -8 | 1 | 2 | -5 | 0 | -1 | nt
CC1(C)CC(NC(=S)Nc2ccc(S(N)(=O)=O)cc2)CC(C)(C)N1 | 7 | 63* | -3 | -1 | 8 | 2 | 16
CCC(C)(C(=O)NC1CCCC1)N(Cc1cccs1)C(=O)Cc1cccs1 (centres undefined) | -9 | 90* | 3 | -1 | 6 | 1 | 0
CCn1c(CN2CCN(c3ccc(OC)cc3)CC2)nc2cc(S(=O)(=O)N(C)C)ccc21 | -7 | 1 | 1 | 7 | -1 | 2 | nt
COc1cc(/C=C2/C(=O)NN(c3cccc(C)c3)C2=O)cc([N+](=O)[O-])c1O | 40 | 51* | 5 | 10 | 58* | 43 | 45*
COc1cc2ccccc2cc1C(=O)NC(=S)Nc1cccc(C(=O)O)c1 | 22 | 42* | 2 | 9 | 1 | 2 | 13
Cc1ccc(C(=O)N/N=C\c2ccc(-c3ccc([N+](=O)[O-])cc3)o2)cn1 | 1 | 60* | -12 | 24 | 0 | 33 | 0
CC(C)[C@H](NC(=O)N1CC(=O)Nc2ccccc21)C(=O)Nc1nccs1 | -6 | 92* | 1 | 5 | 2 | 0 | 0
O=c1c2c([nH]c3ccccc13)CCCC2 | -3 | 5 | -4 | 3 | 1 | 0 | nt
O=C(COc1ccc(Br)cc1)NNC(=O)c1cc(S(=O)(=O)N2CCOCC2)ccc1Cl | -6 | 1 | 5 | 5 | 5 | 0 | nt
CSc1ccc(C(=S)N2CCN(Cc3ccccc3)CC2)cc1 | -5 | 52* | -1 | -3 | -3 | -1 | 25
Cc1cccc(C)c1NS(=O)(=O)c1c(C(=O)N2CCCCC2)c(C)n(C)c1C | -6 | -1 | 8 | -3 | 1 | 0 | nt
CCN1CCN(C(=S)c2ccc(SC)cc2)CC1 | -13 | 67* | 2 | -1 | 1 | 0 | 6
O=C1NC(=Nc2cccnc2)S/C1=C\c1cccc(F)c1 | 10 | 57* | 37 | -14 | -1 | -1 | 6
CC(C)NC(=O)C(c1ccc(F)cc1)N(C(=O)CCC(=O)Nc1ccccn1)c1cccc(F)c1 (centres undefined) | 7 | -3 | 7 | 11 | 2 | -1 | nt
COc1ccc(-c2csc(NC(C)c3nc4cc(C(F)(F)F)ccc4n3CCOCCO)n2)cc1 (centres undefined) | -1 | 44* | 2 | 1 | -19 | 3 | 15
S=C(c1ccc(Cl)cc1)N1CCN(Cc2ccccc2)CC1 | -5 | 2 | 0 | -2 | 0 | 1 | nt
CC(=O)Nc1ccc(S(=O)(=O)N2CCCN(c3nc(C)cc(C)c3C#N)CC2)cc1 | -5 | -5 | -8 | 7 | 0 | 0 | nt
CCOCCCNC(=S)NC1CC2CCC(C1)N2Cc1ccccc1 (centres undefined) | -3 | 55* | 0 | 2 | 0 | 1 | 25
COC(=O)c1sc(N2C(=O)C(O)=C(C(=O)c3ccc(C)o3)C2c2ccc([N+](=O)[O-])cc2)nc1C (centres undefined) | -10 | 7 | 14 | -8 | -6 | 6 | nt
